Reference: ChEMBL document CHEMBL4689842, “EUbOPEN Chemogenomics Library wave 1” (2021)

What was measured:
Type in all cases: toxicity, cell-based
[1] = test system: Fibroblast; assay: Multiplex assay against human fibroblast
Outline: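 Per cents of healthy-nucleus cells form the tubulin, mitochondrial-mass and membrane-permeability phenotype values. Live cells were stained at seeding with Hoechst33342, BioTracker Green Microtubule Cytoskeleton Dye, MitoTracker Red and Annexin V Alexa Fluor 680. After compound addition they were imaged on a CQ1 microscope at 37°C and 5% CO2, and CellPathfinder machine-learning gating split them into Hoechst high-intensity objects or normal cells, normal cells into healthy, pyknosed or fragmented nuclei, and pyknosed cells into mitotic or apoptotic.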

[2] = test system: HEK-293T; assay: Incucyte cell viability with HEK293T; conditions: human, 10 µM, compound concentration 10 uM; also: filed as whole numbers so only -1 and 0 and 1 occur
[3] = test system: U2OS; assay: Incucyte cell viability with U2OS; conditions: human, 10 µM, compound concentration 10 uM; also: filed as whole numbers so only -1 and 0 and 1 occur
[4] = 12 h, 1 µM, compound concentration 1 uM, replicate 1
[5] = 12 h, 1 µM, compound concentration 1 uM, replicate 2
[6] = 12 h, 10 µM, compound concentration 10 uM, replicate 1
[7] = 12 h, 10 µM, compound concentration 10 uM, replicate 2
[8] = 24 h, 1 µM, compound concentration 1 uM, replicate 1
[9] = 24 h, 1 µM, compound concentration 1 uM, replicate 2
[10] = 24 h, 10 µM, compound concentration 10 uM, replicate 1
[11] = 24 h, 10 µM, compound concentration 10 uM, replicate 2
[12] = 48 h, 1 µM, compound concentration 1 uM, replicate 1
[13] = 48 h, 1 µM, compound concentration 1 uM, replicate 2
[14] = 48 h, 10 µM, compound concentration 10 uM, replicate 1
[15] = 48 h, 10 µM, compound concentration 10 uM, replicate 2
[16] = 6 h, replicate number 1, timepoint 6 hours
[17] = 12 h, replicate number 1, timepoint 12 hours
[18] = 18 h, replicate number 1, timepoint 18 hours
[19] = 24 h, replicate number 1, timepoint 24 hours

Cl.NC[C@@H]1O[C@H](C23CC4CC(CC(C4)C2)C3)Cc2c1ccc(O)c2O
Population Apoptotic (%) [1, 4]: 60%
Population Fragmented Nuclei (%) [1, 4]: 28%
Population Healthy Nuclei (%) [1, 4]: 51%
Population Hoechst High Intensity Objects (%) [1, 4]: 12%
Population Membrane Permeable-Phenotype (%) [1, 4]: 16%
Population Mitochondria Different-Phenotype (%) [1, 4]: 1%
Population Mitotic Cells (%) [1, 4]: 40%
Population Normal (%) [1, 4]: 87%
Population Pyknosed Nuclei (%) [1, 4]: 20%
Population Tubulin-Different-Phenotype (%) [1, 4]: 24%
Total Cell Count [1, 4]: 171
Population Apoptotic (%) [1, 5]: 0%
Population Fragmented Nuclei (%) [1, 5]: 6%
Population Healthy Nuclei (%) [1, 5]: 91%
Population Hoechst High Intensity Objects (%) [1, 5]: 3%
Population Membrane Permeable-Phenotype (%) [1, 5]: 2%
Population Mitochondria Different-Phenotype (%) [1, 5]: 9%
Population Mitotic Cells (%) [1, 5]: 100%
Population Normal (%) [1, 5]: 96%
Population Pyknosed Nuclei (%) [1, 5]: 2%
Population Tubulin-Different-Phenotype (%) [1, 5]: 10%
Total Cell Count [1, 5]: 95
Population Apoptotic (%) [1, 6]: 44%
Population Fragmented Nuclei (%) [1, 6]: 29%
Population Healthy Nuclei (%) [1, 6]: 42%
Population Hoechst High Intensity Objects (%) [1, 6]: 15%
Population Membrane Permeable-Phenotype (%) [1, 6]: 8%
Population Mitochondria Different-Phenotype (%) [1, 6]: 9%
Population Mitotic Cells (%) [1, 6]: 55%
Population Normal (%) [1, 6]: 84%
Population Pyknosed Nuclei (%) [1, 6]: 28%
Population Tubulin-Different-Phenotype (%) [1, 6]: 46%
Total Cell Count [1, 6]: 205
Population Apoptotic (%) [1, 7]: 52%
Population Fragmented Nuclei (%) [1, 7]: 39%
Population Healthy Nuclei (%) [1, 7]: 32%
Population Hoechst High Intensity Objects (%) [1, 7]: 10%
Population Membrane Permeable-Phenotype (%) [1, 7]: 9%
Population Mitochondria Different-Phenotype (%) [1, 7]: 22%
Population Mitotic Cells (%) [1, 7]: 47%
Population Normal (%) [1, 7]: 89%
Population Pyknosed Nuclei (%) [1, 7]: 27%
Population Tubulin-Different-Phenotype (%) [1, 7]: 27%
Total Cell Count [1, 7]: 76
Population Apoptotic (%) [1, 8]: 50%
Population Fragmented Nuclei (%) [1, 8]: 32%
Population Healthy Nuclei (%) [1, 8]: 55%
Population Hoechst High Intensity Objects (%) [1, 8]: 14%
Population Membrane Permeable-Phenotype (%) [1, 8]: 14%
Population Mitochondria Different-Phenotype (%) [1, 8]: 0%
Population Mitotic Cells (%) [1, 8]: 50%
Population Normal (%) [1, 8]: 85%
Population Pyknosed Nuclei (%) [1, 8]: 12%
Population Tubulin-Different-Phenotype (%) [1, 8]: 26%
Total Cell Count [1, 8]: 213
Population Apoptotic (%) [1, 9]: 42%
Population Fragmented Nuclei (%) [1, 9]: 8%
Population Healthy Nuclei (%) [1, 9]: 85%
Population Hoechst High Intensity Objects (%) [1, 9]: 2%
Population Membrane Permeable-Phenotype (%) [1, 9]: 5%
Population Mitochondria Different-Phenotype (%) [1, 9]: 10%
Population Mitotic Cells (%) [1, 9]: 57%
Population Normal (%) [1, 9]: 97%
Population Pyknosed Nuclei (%) [1, 9]: 6%
Population Tubulin-Different-Phenotype (%) [1, 9]: 12%
Total Cell Count [1, 9]: 114
Population Apoptotic (%) [1, 10]: 58%
Population Fragmented Nuclei (%) [1, 10]: 17%
Population Healthy Nuclei (%) [1, 10]: 52%
Population Hoechst High Intensity Objects (%) [1, 10]: 29%
Population Membrane Permeable-Phenotype (%) [1, 10]: 5%
Population Mitochondria Different-Phenotype (%) [1, 10]: 16%
Population Mitotic Cells (%) [1, 10]: 41%
Population Normal (%) [1, 10]: 70%
Population Pyknosed Nuclei (%) [1, 10]: 30%
Population Tubulin-Different-Phenotype (%) [1, 10]: 50%
Total Cell Count [1, 10]: 181
Population Apoptotic (%) [1, 11]: 92%
Population Fragmented Nuclei (%) [1, 11]: 50%
Population Healthy Nuclei (%) [1, 11]: 29%
Population Hoechst High Intensity Objects (%) [1, 11]: 18%
Population Membrane Permeable-Phenotype (%) [1, 11]: 26%
Population Mitochondria Different-Phenotype (%) [1, 11]: 26%
Population Mitotic Cells (%) [1, 11]: 7%
Population Normal (%) [1, 11]: 81%
Population Pyknosed Nuclei (%) [1, 11]: 20%
Population Tubulin-Different-Phenotype (%) [1, 11]: 26%
Total Cell Count [1, 11]: 80
Population Apoptotic (%) [1, 12]: 87%
Population Fragmented Nuclei (%) [1, 12]: 36%
Population Healthy Nuclei (%) [1, 12]: 59%
Population Hoechst High Intensity Objects (%) [1, 12]: 11%
Population Membrane Permeable-Phenotype (%) [1, 12]: 10%
Population Mitotic Cells (%) [1, 12]: 12%
Population Normal (%) [1, 12]: 88%
Population Pyknosed Nuclei (%) [1, 12]: 4%
Population Tubulin-Different-Phenotype (%) [1, 12]: 13%
Total Cell Count [1, 12]: 212
Population Apoptotic (%) [1, 13]: 100%
Population Fragmented Nuclei (%) [1, 13]: 21%
Population Healthy Nuclei (%) [1, 13]: 77%
Population Hoechst High Intensity Objects (%) [1, 13]: 10%
Population Membrane Permeable-Phenotype (%) [1, 13]: 16%
Population Mitochondria Different-Phenotype (%) [1, 13]: 0%
Population Mitotic Cells (%) [1, 13]: 0%
Population Normal (%) [1, 13]: 89%
Population Pyknosed Nuclei (%) [1, 13]: 0%
Population Tubulin-Different-Phenotype (%) [1, 13]: 21%
Total Cell Count [1, 13]: 114
Population Apoptotic (%) [1, 14]: 66%
Population Fragmented Nuclei (%) [1, 14]: 32%
Population Healthy Nuclei (%) [1, 14]: 43%
Population Hoechst High Intensity Objects (%) [1, 14]: 24%
Population Membrane Permeable-Phenotype (%) [1, 14]: 50%
Population Mitochondria Different-Phenotype (%) [1, 14]: 5%
Population Mitotic Cells (%) [1, 14]: 33%
Population Normal (%) [1, 14]: 75%
Population Pyknosed Nuclei (%) [1, 14]: 23%
Population Tubulin-Different-Phenotype (%) [1, 14]: 46%
Total Cell Count [1, 14]: 169
Population Apoptotic (%) [1, 15]: 100%
Population Fragmented Nuclei (%) [1, 15]: 50%
Population Healthy Nuclei (%) [1, 15]: 48%
Population Hoechst High Intensity Objects (%) [1, 15]: 17%
Population Membrane Permeable-Phenotype (%) [1, 15]: 14%
Population Mitochondria Different-Phenotype (%) [1, 15]: 1%
Population Mitotic Cells (%) [1, 15]: 0%
Population Normal (%) [1, 15]: 82%
Population Pyknosed Nuclei (%) [1, 15]: 1%
Population Tubulin-Different-Phenotype (%) [1, 15]: 43%
Total Cell Count [1, 15]: 236
Growth Rate ([2]; 0 h, replicate number 2, timepoint 0 hours): 1
Growth Rate [2, 16]: 0
Growth Rate [2, 17]: 0
Growth Rate [2, 18]: 0
Growth Rate [2, 19]: 0
Growth Rate [3, 16]: 0
Growth Rate [3, 17]: 0
Growth Rate [3, 18]: 0
Growth Rate [3, 19]: 0
